TCR-CD3 inh = blocks the human TCR-CD3 interaction. inhibition, % at 9.4 µM. hit rate 0.37% among 360,000. TAMRA-labeled TCR probe fluorescence, biochemical; in the data active = inhibition above about 19%;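 note: recombinant mutant TCR 2C K166C tagged with TAMRA read by polarization; 0% = receptor in buffer alone and 100% = receptor with positive control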
ARNT-TACC3 inh = ARNT/TACC3 interaction disruption | Q9Y6A5 | AlphaScreen His-ARNT PAS-B/GST-TACC3 binding, luminescence; TACC3 fragment carries E629A point mutation | inhibition, % at 9.99 µM | hit rate 0.66% among 390,000;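 active = mean inhibition of replicates at least 50% and at least half of replicates each reaching 50%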;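 note: 0% = complete ARNT plus TACC3 wells and 100% = ARNT alone without TACC3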
ABHD4 inh = inhibits mouse alpha/beta hydrolase domain 4; purified mABHD4, FP-Rh probe fluorescence polarization; hit rate 0.54% among 370,000; inhibition, % at 8.92 µM; Q8VD66; AID 720543;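 active = inhibition exceeding the mean over every tested compound plus 3 SD, cut at about 30% in these data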;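 note: 0% = plate median of compound wells and 100% = S159A mutant with DMSO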
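Assay system: mABHD4 protein; medium: HEPES pH 7.0, NaCl, Pluronic buffer; dosing: 8.92 µM, single dose; schedule: 45 min + 60 min at 25 °C; signal: FP readout, ex 525 nm / em 598 nm; read-out: normalized percent inhibition of probe labeling; repeats: single replicate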
HTRA1 inhibitor = HTRA1 (human) protease inhibition. recombinant HTRA1, FP-rhodamine activity-based probe, fluorescence polarization. inhibition, % at 5.96 µM. hit rate 0.5% among 340,000. AID 504803; in the data active = inhibition above about 36%;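 note: 0% = enzyme with DMSO and 100% = wells lacking enzyme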
SIAE primary = inhibitors of human sialic acid acetylesterase SIAE | Q9HAT2 | SIAE FP-Rh probe binding, fluorescence polarization | inhibition, % at 9.66 µM | hit rate 0.69% among 370,000;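 active = inhibition above a cutoff: mean of compounds within the control limits plus 3 SD of those, cut at about 17% in these data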;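 note: 0% = plate median of compound wells and 100% = probe without SIAE protein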
Target sequence (Q9HAT2 whole entry, looked up): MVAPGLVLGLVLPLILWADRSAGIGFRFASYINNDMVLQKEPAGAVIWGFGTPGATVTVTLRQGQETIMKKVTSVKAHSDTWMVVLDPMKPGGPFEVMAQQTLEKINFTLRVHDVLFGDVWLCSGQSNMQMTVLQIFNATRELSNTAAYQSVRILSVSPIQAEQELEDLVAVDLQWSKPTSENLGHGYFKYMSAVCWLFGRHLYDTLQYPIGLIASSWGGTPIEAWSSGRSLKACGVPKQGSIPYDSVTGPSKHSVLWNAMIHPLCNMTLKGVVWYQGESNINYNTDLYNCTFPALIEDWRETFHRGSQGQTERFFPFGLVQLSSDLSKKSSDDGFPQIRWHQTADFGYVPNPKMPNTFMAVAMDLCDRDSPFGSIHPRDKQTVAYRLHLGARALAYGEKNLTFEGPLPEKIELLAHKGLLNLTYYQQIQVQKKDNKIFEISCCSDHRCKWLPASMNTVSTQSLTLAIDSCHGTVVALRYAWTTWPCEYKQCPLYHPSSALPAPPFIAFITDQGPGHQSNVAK
* = called active by the depositor; · = no result given. This is a sample that favours compounds with a hit; in the whole collection about 1.8% have one here.

SMILES	TCR-CD3 inh	ARNT-TACC3 inh	ABHD4 inh	HTRA1 inhibitor	SIAE primary
O=C1N(Cc2ccccc2)CC2(Br)COCOC12O (stereo unspecified)	3.9	8.9*	8.4	-1.5	4.2
O=C(CSc1nnc2c(n1)[nH]c1ccccc12)Nc1ccc(S(=O)(=O)Nc2ncccn2)cc1	-1.1	49.2*	-5.7	-5.2	-11.0
O=C(c1ccc2c(c1)N(Cc1ccc(F)cc1)CCS2)N1CCOCC1	4.3	8.5*	-2.5	-1.2	3.5
O=C(NCc1ccccc1)C1Nc2ccc(OC(F)(F)F)cc2C2C=CCC12 (stereo unspecified)	-2.7	·	12.1	16.7	9.7
CC(C)NC(=O)Nc1ccc2c(c1)C(=O)N([C@@H](C)CO)C[C@H](C)[C@H](CN(C)Cc1ccc3c(c1)OCO3)O2	·	-3.1	·	·	·
COc1ccc(NC(=O)Nc2ccc3c(c2)[C@@H]2C[C@H](CC(=O)NCCc4ccccc4)O[C@@H](CO)[C@@H]2O3)cc1	·	-3.8	·	·	·
Oc1ccc(/C=N/N2CCN(C3c4ccccc4-c4ccccc43)CC2)cc1	-1.3	-5.1	-1.0	4.7	0.8
Cc1noc(C)c1S(=O)(=O)Nc1ccc2c(c1)C(=O)N([C@@H](C)CO)C[C@H](C)[C@@H](CN(C)C(=O)c1ccncc1)OCCCC[C@H](C)O2	·	-3.5	·	·	·
O=C(NC(=S)Nc1ccc(S(=O)(=O)Nc2nccs2)cc1)c1ccc(Br)o1	1.7	52.3*	2.9	-14.1	-5.3
CO[C@H]1CN(C)C(=O)c2cc(NC(=O)C3CCOCC3)ccc2OC[C@@H](C)N(CC2CC2)C[C@@H]1C	·	-0.4	·	·	·
COc1cccc(C(=O)Nc2ccc3c(c2)OC[C@@H](C)N(CC2CC2)C[C@H](C)[C@H](OC)CN(C)C3=O)c1	·	1.9	·	·	·
O=c1c2c(-c3ccccc3)csc2nc2c3ccccc3c(NCCN3CCOCC3)nn12	3.6	74.1*	12.3	-42.8	-8.9
S=C(Nc1ccc2nsnc2c1)N1CCCCC1	3.1	29.3*	8.4	4.2	16.8
Cc1ccccc1C(=O)N1CCC(C(=O)Nc2cccc(F)c2)CC1	-0.2	-1.9	-4.6	0.5	26.3*
O=C(O)c1cccc(NC(=S)N/N=C/c2ccccn2)c1	5.8	66.4*	25.4	-4.5	8.6
C[C@@H]1CN([C@H](C)CO)C(=O)c2cc(NS(=O)(=O)c3cccs3)ccc2O[C@@H](C)CCCCO[C@@H]1CN(C)C(=O)Cc1ccccc1	·	-1.4	·	·	·
C[C@H]1CN([C@@H](C)CO)C(=O)Cc2cc(NC(=O)Cc3cn(C)c4ccccc34)ccc2O[C@H]1CN(C)Cc1ccc(C(=O)O)cc1	·	-7.6	·	·	·
Cc1cccc(-n2c(O)c(C=Nc3ccccc3O)c3ccccc3c2=O)n1	40.5*	6.8	2.9	1.8	-3.0
O=C(/C=C/c1ccccc1)Oc1cccc2cccnc12	-9.6	46.9*	-0.7	21.0	-1.7
COc1cccc(C2c3c(oc4ccccc4c3=O)C(=O)N2Cc2ccco2)c1 (stereo unspecified)	-2.0	47.0*	9.2	3.3	5.3
COc1cccc(NC(=O)N[C@@H]2C=C[C@@H](CC(=O)Nc3ccc(-c4ccccc4)cc3)O[C@H]2CO)c1	·	-3.6	·	·	·
C[C@H](CO)N1C[C@H](C)[C@H](CN(C)Cc2ccc(Oc3ccccc3)cc2)Oc2ccc(NC(=O)CCCN(C)C)cc2C1=O	·	21.8	·	·	·
CCNC(=O)C[C@H]1CC[C@H]2[C@@H](COc3ccc(NC(=O)c4ccccc4)cc3C(=O)N2C)O1	·	-10.1	·	·	·
O=C(O)c1cccc(NC(=S)N/N=C/c2cccc(O)c2)c1	4.7	·	-6.1	0.5	2.2
S=C(Nc1ccc2nccnc2c1)N1CCOCC1	-9.3	45.7*	0.8	0.9	-2.8
SMILES	TCR-CD3 inh	ARNT-TACC3 inh	ABHD4 inh	HTRA1 inhibitor	SIAE primary
COc1ccc(CCn2c(=N)c(C(=O)NCc3ccco3)cc3c(=O)n4ccccc4nc32)cc1OC	-4.1	27.5*	-2.7	2.6	-7.2
CCS(=O)(=O)c1ccc(N=Nc2ccc(O)c3ncccc23)c(OC)c1	-2.5	30.1	21.9	47.4*	4.3
Cc1ncc(CO)c(/C=N/NC(=S)Nc2cccc(Cl)c2)c1O	·	·	·	42.8*	·
COc1cc(/C=N/NC(=O)C2(O)c3ccccc3-c3ccccc32)ccc1O	1.2	16.2	-0.8	6.6	10.0
CCC(=O)NC(=S)NNC(=O)c1ccc(O)cc1	9.4	75.1*	2.7	-10.6	-1.5
COc1ccc2nc(N=Nc3ccc(N(C)C)cc3)sc2c1	0.2	0.4	5.0	9.9	4.0
C[C@@H]1CCCCO[C@H](CN(C)C(=O)CCC(F)(F)F)[C@H](C)CN([C@H](C)CO)C(=O)c2cc(NC(=O)CCC(F)(F)F)ccc2O1	·	2.1	·	·	·
Cc1ccc(C(=O)N/C(=C/c2ccco2)C(=O)N2CCC(C)CC2)cc1	-7.8	8.9	9.4	-1.4	2.1
C[C@@H]1CCCCO[C@H](CN(C)S(C)(=O)=O)[C@@H](C)CN([C@H](C)CO)C(=O)c2cc(NS(=O)(=O)c3cccs3)ccc2O1	·	0.0	·	·	·
CN(C)S(=O)(=O)N1C(=O)c2ccccc2C1=O	-4.4	-14.9	-4.9	4.2	-4.3
COc1cccc(CN(C(=O)c2ccco2)C(C(=O)NC2CCCC2)c2cccnc2)c1 (stereo unspecified)	-11.8	-6.5	-4.0	-0.2	135.3*
COc1cc(/C=N/NC(=O)c2cccc(NC(=O)c3ccccc3C)c2)ccc1O	-2.0	12.9	7.2	-8.6	7.3
O=C(C[C@@H]1C=C[C@H](NC(=O)c2cccnc2)[C@H](CO)O1)NCc1ccc(Cl)c(Cl)c1	·	5.0	·	·	·
COc1ccccc1NC(=O)N[C@@H]1CC[C@@H](CCNS(=O)(=O)c2ccc(F)cc2)O[C@@H]1CO	·	1.6	·	·	·
O=C(N/N=C/c1ccccn1)C(=O)N1CCCCCC1	-3.9	53.2*	2.7	10.7	0.9
CC(Oc1ccccc1)C(=O)Nc1nc(-c2ccccn2)cs1 (stereo unspecified)	0.9	67.8*	-0.7	0.7	-6.8
Cc1c(C(=O)Nc2nc(-c3ccccn3)cs2)oc2ccccc12	·	·	·	-1.8	·
CC(C)(C)S(=O)(=O)c1cnc(-c2ccccn2)nc1N	1.6	58.7*	10.0	7.0	-7.8
Cc1ncc(CO)c(/C=N/NC(=S)Nc2ccc(Cl)c(Cl)c2)c1O	12.9	·	-14.4	16.4	19.0*
Cc1noc(C)c1NC(=O)Nc1ccc2c(c1)C(=O)N([C@@H](C)CO)C[C@@H](C)[C@@H](CN(C)C(=O)Nc1cccc3ccccc13)O2	·	6.9	·	·	·
Cn1c(-c2ccc3c(c2)OCO3)cnc1N	4.2	53.9*	12.8	2.9	6.2
O=C(N/N=C/c1ccccn1)c1cccc(NC(=O)c2ccccc2Cl)c1	-10.4	63.1*	-17.7	-10.2	2.0
O=C(N/N=C/c1ccccn1)c1cc(C2CC2)[nH]n1	-0.7	48.3*	-1.5	1.8	-6.7
Cc1cccc(C(=O)Nc2cccc(C(=O)N/N=C/c3ccccn3)c2)c1	-2.4	71.4*	-18.4	-15.5	6.5
C[C@@H]1CN([C@@H](C)CO)C(=O)c2c(c3ccccc3n2C)-c2ccccc2CO[C@@H]1CN(C)C(=O)Nc1ccc(F)cc1	·	16.4	·	·	·
Cc1cc(NC(=O)CSc2nnc(CNC(=O)c3ccc(C(C)(C)C)cc3)o2)no1	-2.8	47.1*	3.1	7.0	-2.3
O=C(Nc1ccc(NC(=O)c2ccco2)cc1)c1ccco1	6.4	-10.4	3.4	3.7	6.5
COc1cc(CNCc2cccs2)ccc1OCc1ccccc1	7.8	2.9	0.2	-0.1	3.4

Screens deposited in PubChem by several laboratories.
